Measured values: ChEMBL document CHEMBL4765423, “Antikinetoplastid SAR study in 3-nitroimidazopyridine series: Identification of a novel non-genotoxic and potent anti-T. b. brucei hit-compound with improved pharmacokinetic properties” (Eur J Med Chem, 2020)
In brackets after ≈: the same amount, converted by molar mass.

Key:
[1] = Selectivity index, ratio of CC50 for human HepG2 cells to EC50 for Trypanosoma brucei brucei trypomastigotes AnTat 1.9; type: toxicity; conditions: read-out: Ratio CC50/EC50
Leishmania donovani [2] = assay: Antileishmanial activity against Leishmania donovani amastigotes infected in human THP1 cells assessed as reduction in parasite infection treated with compound at 24 hrs post infection and measured after 120 hrs by Giemsa staining-based assay; type: functional, organism-based; conditions: THP-1
How it was run: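 THP-1 cells were differentiated with PMA (50 ng/mL, 48 h). They were infected 10:1 with promastigotes acidified at pH 5.4, for 24 h. Compound was added (DMSO <0.5%), in duplicate, and cells were incubated 120 h at 37 °C, 5% CO₂. Cells were methanol-fixed and Giemsa-stained, and ≥200 cells were counted for % infected macrophages. IC50 came from regression, as the mean of ≥3 experiments.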

Leishmania infantum = assay: Antileishmanial activity against Leishmania infantum MHOM/MA/67/ITMAP-263 axenic amastigotes assessed as inhibition of parasitic metabolic activity incubated for 48 hrs by steady Glow reagent based luminescence assay; type: functional, organism-based; conditions: MHOM/MA/67/ITMAP-263, 48 h
How it was run: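 Luciferase-expressing promastigotes were acidified (pH 5.4, 24 h, 24 °C) and then held 24 h at 37 °C to give axenic amastigotes. These were used at 2×10⁶/mL with compound (DMSO <0.5%), in duplicate, for 48 h at 37 °C. Luciferase luminescence was read. EC50 came from non-linear regression, as the mean of three independent experiments.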

[3] = Selectivity index, ratio of CC50 for human HepG2 cells to EC50 for antileishmanial activity against Leishmania donovani MHOM/IN/00/DEVI promastigotes; type: toxicity; conditions: read-out: Ratio CC50/EC50
[4] = Selectivity index, ratio of CC50 for human HepG2 cells to EC50 for antileishmanial activity against Leishmania infantum MHOM/MA/67/ITMAP-263 axenic amastigotes; type: toxicity; conditions: read-out: Ratio CC50/EC50
[5] = tested on: Trypanosoma brucei brucei; assay: Antitrypanosomal activity against bloodstream form Trypanosoma brucei brucei AnTat 1.9 trypomastigotes assessed as reduction in parasite viability incubated for 69 hrs by Alamar Blue dye based assay; type: functional, organism-based; conditions: AnTat 1.9, 69 h
How it was run: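 BSF parasites were cultured in MEM/Baltz medium with 20% heat-inactivated horse serum, mercaptoethanol, L-cysteine and bathocuproine, at 37 °C and 5% CO₂. Cells were seeded at 2000 parasites/100 µL with compound from DMSO, in duplicate, for 69 h. Alamar Blue was added for 5 h and fluorescence read (ex 530/em 590 nm). EC50 came from non-linear regression over three independent experiments.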

Leishmania donovani [6] = assay: Antileishmanial activity against Leishmania donovani MHOM/IN/00/DEVI promastigotes assessed as inhibition of parasitic metabolic activity measured after 72 hrs by MTT assay; type: functional, organism-based
How it was run: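 Log-phase promastigotes at 10⁶/mL were grown in Schneider's medium with 20% FCS at 27 °C. Compound was added from DMSO stock (final <0.5% v/v), in duplicate, for 72 h. Metabolic activity was read by MTT (4 h, 27 °C) and absorbance at 570 nm. EC50 came from non-linear dose-response regression, as the mean of ≥3 independent experiments.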

[7] = Cytotoxicity against human HepG2 cells assessed as reduction in cell viability after 72 hrs by MTT assay; type: cell-based
How it was run: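 MTT was applied at 0.5 mg/mL for 2 h, formazan was dissolved in DMSO, and absorbance read at 570 nm with a 630 nm reference. Doxorubicin was the positive control. CC50 was taken from the dose-response curve, as the mean of three experiments.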

[8] = Toxicity in Swiss mouse assessed as lesions on lung at 100 mg/kg, po administered once daily for 5 days; type: organism-based; conditions: in vivo, 120 h, time 5 day
How it was run: (§1)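 Four mice received compound at 100 mg/kg by oral gavage once daily for 5 days, followed by a follow-up period.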

[9] = tested on: Trypanosoma brucei brucei; assay: Selectivity index, ratio of EC50 for antitrypanosomal activity against blood stream form of wild type Trypanosoma brucei brucei S427 trypomastigotes to EC50 for antitrypanosomal activity against blood stream form of Trypanosoma brucei brucei S427 trypomastigotes overexpressing NTR1; type: functional
[10] = Microsomal stability in CD-1 mouse liver microsomes assessed as half life in presence of NADP measured up to 40 mins by LC-MS analysis; type: ADME, Microsome
How it was run: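 Compound was incubated in duplicate with female CD-1 mouse microsomes at 37 °C in 50 mM phosphate, pH 7.4. An NADP-regenerating system was present (MgCl₂ 5 mM, NADP 1 mM, G6PDH 0.4 U/mL, G6P 5 mM).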

[11] = tested on: Trypanosoma brucei brucei; assay: Antitrypanosomal activity against blood stream form of wild type Trypanosoma brucei brucei S427 trypomastigotes assessed as inhibition of parasite growth; type: functional, organism-based
How it was run: (§2)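 Bloodstream-form single marker S427 (T7RPOL TETR NEO) grown at 37 °C in HMI9-T with 2.5 µg/mL G418. The NTR1-overexpressing line is additionally kept in 2.5 µg/mL phleomycin and induced with 1 µg/mL tetracycline 48 h before testing.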

HepG2 = assay: Genotoxicity in human HepG2 cells assessed as induction of DNA damage at 5 to 20 uM incubated for 2 to 72 hrs by alkaline comet assay; type: toxicity, cell-based; conditions: hepg2, 20 µM, dose lower 5 µM, time lower 2 hrs, dose upper 20 µM, time upper 72 hrs
How it was run: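 HepG2 cells were exposed to 5, 10 and 20 µM compound for 2, 24 or 72 h. Methyl methanesulfonate was the positive control, and read-out was % DNA in tail.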

[12] = Electrochemical behavior of the compound assessed as redox potential corrected toward normal hydrogen electrode by cyclic voltammetry
[13] = Toxicity in Swiss mouse assessed as lesions on brain at 100 mg/kg, po administered once daily for 5 days; type: organism-based; conditions: in vivo, 120 h, time 5 day; how it was run: as §1
Albumin = Albumin (Homo sapiens, UniProt P02768); assay: Binding affinity to human albumin incubated for 4 hrs by LC-MS analysis; type: ADME; conditions: read-out: PB (converted)
[14] = Cmax in Swiss mouse at 100 mg/kg, po by LC-MS/MS analysis; type: ADME, organism-based; parameters: route oral, dose 100 mg/kg; conditions: in vivo
How it was run: (§3)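 Mice were given oral doses of 100 mg/kg. Plasma Cmax, Tmax, half-life, AUC0-inf and clearance were derived from this.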

[15] = Tmax in Swiss mouse at 100 mg/kg, po by LC-MS/MS analysis; type: ADME, organism-based; conditions: in vivo; how it was run: as §3
[16] = Thermodynamic solubility of the compound in phosphate buffer at pH 7.4 incubated for 24 hrs under shaking condition by shake flask method; type: physicochemical; conditions: read-out: Therm_solubility
How it was run: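 The miniaturized shake-flask method used 20 mM DMSO stock diluted into phosphate buffer at pH 7.4 (n = 4). Tubes were shaken 24 h at room temperature and centrifuged. Supernatant was mixed 1:1 with acetonitrile and quantified by UV, with calibration at 370 nm.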

[17] = Toxicity in orally dosed Swiss mouse administered once daily for 5 days; type: organism-based; conditions: in vivo, po, time 5 day; how it was run: as §1
[18] = Permeability of the compound in pH 7.4 Prisma HT buffer at 100 uM incubated for 4 hrs by PAMPA-BBB assay method
[19] = Clearance in Swiss mouse at 100 mg/kg, po by LC-MS/MS analysis; type: ADME, organism-based; conditions: in vivo; how it was run: as §3
[20] = Half life in Swiss mouse at 100 mg/kg, po by LC-MS/MS analysis; type: ADME, organism-based; conditions: in vivo; how it was run: as §3
[21] = tested on: Trypanosoma brucei brucei; assay: Potency index, ratio of nifurtimox EC50 to compound EC50 for antitrypanosomal activity against blood stream form of wild type Trypanosoma brucei brucei S427 trypomastigotes; type: functional
[22] = Aqueous solubility of compound; type: physicochemical; conditions: buffer
[23] = Toxicity in Swiss mouse assessed as lesions on kidney at 100 mg/kg, po administered once daily for 5 days; type: organism-based; conditions: in vivo, 120 h, time 5 day; how it was run: as §1
CHO-K1 = assay: Genotoxicity in CHOK1 cells assessed as increase in micronucleated cells at 0.01 to 0.5 mM in presence or absence of S9 fraction measured after 3 hrs by Giemsa staining based micronucleus assay; type: toxicity, cell-based, Cricetulus griseus; conditions: chinese hamster, cho-k1, 3 h, 500 µM, dose 0.01-0.5 mM
How it was run: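 CHO-K1 cells in McCoy's 5A were exposed 3 h to 0.01–0.5 mM compound, with or without 10% S9 mix, in duplicate. Cells then received cytochalasin B (3 µg/mL) for 21 h and were methanol-fixed and Giemsa-stained. Micronuclei were scored in 1000 binucleated cells per well, and CBPI and cytostasis were also determined. A χ² test was run against the negative control.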

[24] = Toxicity in Swiss mouse assessed as lesions on liver at 100 mg/kg, po administered once daily for 5 days; type: organism-based; conditions: in vivo, 120 h, time 5 day; how it was run: as §1
[25] = AUC (0 to infinity) in Swiss mouse at 100 mg/kg, po by LC-MS/MS analysis; type: ADME, organism-based; parameters: time infinity, route oral, dose 100 mg/kg; conditions: in vivo; how it was run: as §3
[26] = tested on: Trypanosoma brucei brucei; assay: Antitrypanosomal activity against blood stream form of Trypanosoma brucei brucei S427 trypomastigotes overexpressing NTR1 assessed as inhibition of parasite growth; type: functional, organism-based; how it was run: as §2
[27] = Toxicity in Swiss mouse assessed as lesions on heart at 100 mg/kg, po administered once daily for 5 days; type: organism-based; conditions: in vivo, 120 h, time 5 day; how it was run: as §1

Albumin, sequence (P02768 whole entry): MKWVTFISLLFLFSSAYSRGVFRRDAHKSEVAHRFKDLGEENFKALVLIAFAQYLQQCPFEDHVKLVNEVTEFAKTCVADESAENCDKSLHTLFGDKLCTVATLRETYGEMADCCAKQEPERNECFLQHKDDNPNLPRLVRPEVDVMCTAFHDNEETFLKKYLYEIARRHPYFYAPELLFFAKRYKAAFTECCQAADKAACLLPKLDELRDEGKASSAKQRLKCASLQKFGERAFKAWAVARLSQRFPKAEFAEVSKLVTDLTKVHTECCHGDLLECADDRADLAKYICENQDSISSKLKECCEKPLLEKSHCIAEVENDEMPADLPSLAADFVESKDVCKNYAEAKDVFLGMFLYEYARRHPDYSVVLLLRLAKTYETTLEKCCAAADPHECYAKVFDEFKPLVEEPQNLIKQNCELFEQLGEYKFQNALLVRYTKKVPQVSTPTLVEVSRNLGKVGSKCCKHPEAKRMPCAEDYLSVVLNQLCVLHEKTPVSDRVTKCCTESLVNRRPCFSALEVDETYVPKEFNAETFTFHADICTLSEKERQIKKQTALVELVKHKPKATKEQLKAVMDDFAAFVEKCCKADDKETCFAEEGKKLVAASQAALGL

O=[N+]([O-])c1c(CS(=O)(=O)c2cccnc2)nc2c(Sc3ccc(Cl)cc3)cc(Cl)cn12
selectivity ratio [1]: > 26 | EC50 (Leishmania donovani [2]): > 10000 nM | EC50 (Leishmania infantum): 800 nM | selectivity ratio [3]: > 62.4 | selectivity ratio [4]: > 39 | EC50 [5]: 1200 nM | EC50 (Leishmania donovani [6]): 500 nM | CC50 at 72 h [7]: > 31200 nM

CS(=O)(=O)Cc1nc2c(Br)cc(Cl)cn2c1[N+](=O)[O-]
Activity [8]: Non-Toxic | Ratio EC50 [9]: 4 | half-life [10]: > 0.667 h | selectivity ratio [1]: 2650 | EC50 [11]: 65 nM | Activity (HepG2): Non-Toxic | Activity [12]: -0.6 V | Activity [13]: Non-Toxic | fraction unbound at 4 h (Albumin): 0.231 | Cmax [14]: 741 ng/mL | Tmax [15]: 5 h | solubility thermodynamic at 24 h [16]: 25.8 µM (≈ 9.51 µg/mL) | NOAEL at 120 h [17]: 100 mg/kg/day | Papp at 4 h, 100 µM [18]: 8.42 ×10⁻⁶ cm/s | EC50 (Leishmania infantum): > 25000 nM | CL/F [19]: 0.0085 mL/min | half-life [20]: 7.7 h | selectivity ratio [3]: 7.9 | selectivity ratio [4]: < 1.8 | Ratio EC50 [21]: 30 | EC50 [5]: 17 nM | solubility [22]: Soluble | Activity [23]: Non-Toxic | EC50 (Leishmania donovani [6]): 5700 nM | Activity (CHO-K1): Non-Toxic | Activity [24]: Non-Toxic | AUC(0-inf) [25]: 7060 ng·h/mL | CC50 at 72 h [7]: 45000 nM | EC50 [26]: 16 nM | Activity [27]: Non-Toxic

O=[N+]([O-])c1c(CS(=O)(=O)C2CCCCC2)nc2c(Sc3ccc(Cl)cc3)cc(Cl)cn12
selectivity ratio [1]: > 20.8 | EC50 (Leishmania donovani [2]): > 10000 nM | EC50 (Leishmania infantum): 1600 nM | selectivity ratio [3]: > 16.4 | selectivity ratio [4]: > 19.5 | EC50 [5]: 1500 nM | EC50 (Leishmania donovani [6]): 1900 nM | CC50 at 72 h [7]: > 31200 nM

Cn1c(=O)c2[nH]cnc2n(C)c1=O.O [THEOPHYLLINE]
Papp at 4 h, 100 µM [18]: 0.47 ×10⁻⁶ cm/s
